# Bioassay records: PubChem BioAssay, several laboratories
# The sample as a whole holds a higher share of hits than the screen did.
# NALP1 inh: inhibitors of NALP1 inflammasome in yeast; S. cerevisiae NALP1/ASC/caspase-1 growth, X-gal OD620, 72 h; inhibition, % at 10 µM; 0.61% of 280,000 active; AID 2071; in the data active = inhibition mostly above about 24%, no sharp cut-off; inactive = mostly below about 32%
# Calb FLC: C. albicans growth modulation with fluconazole; growth inhibition, % (concentration not given with the values); 0.57% of 300,000 active; C. albicans CaCi-2 + fluconazole, Alamar Blue growth, 48 h; AID 1979;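 active = growth inhibition above about 58% in most replicates, limit read from the data, passing the limit was not always enough; inconclusive = exactly half the replicates above a set limit; inactive = most replicates below a set limit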;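 note: all wells also contain fluconazole at 8 µg/ml as a sub-toxic cotreatment; 0% = median of DMSO wells and 100% = median of geldanamycin control wells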
# T cruzi inh: T. cruzi replication inhibition. 1.4% of 300,000 active. T. cruzi beta-gal in NIH3T3, luminescence, 90 h. inhibition, % (test concentration not listed);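 active = mean inhibition across valid replicates above about 55%, limit read from the data; inconclusive = mean below that limit but half or more replicates reach it; inactive = mean below it, under half of replicates reach it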;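 note: signal also drops with host cell toxicity which is not excluded here; 0% = plate median of DMSO wells and 100% = zero luminescence signal; higher percent means less beta-gal luminescence so fewer parasites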
#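 assay system = mouse NIH/3T3 fibroblasts infected with β-gal-expressing T. cruzi Tulahuen C4 | input = 5,000 NIH/3T3 host cells per well | buffer or medium = DMEM plus 2% FBS | timing = 3 h host attachment, then at least 90 h co-culture | measured by = GalScreen luminescence, 60 min | evaluation = luminescence reflecting intracellular parasite burden, expressed as percent inhibition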
# L major viab: inhibitors of Leishmania major promastigote growth; Leishmania major promastigotes, resazurin fluorescence viability; inhibition, % at 10 µM; 9% of 200,000 active; AID 1063; in the data active = inhibition above about 50%;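 note: promastigotes grown with compound for 44 hours at 28 °C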
# NALP3 yeast inh: blocks the NALP3 inflammasome reconstituted in yeast | 0.39% of 330,000 active | Yeast reconstituted NLRP3/ASC/caspase-1, beta-gal luminescence, 24 h | inhibition, % at 10 µM;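 active = inhibition of 50% or more; inactive = inhibition below 50%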;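 note: plate controls were induced DMSO wells for no effect and uninduced yeast grown without galactose for full effect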
# PolyA inh: inhibitors of polyadenylation in S. cerevisiae; S. cerevisiae SKY197-pL101 polyadenylation reporter, beta-gal luminescence; efflux-impaired pdr1/pdr3 knockout yeast; score 100 = 6 SD above DMSO; activity score, % at 12 µM; 0.02% of 300,000 active; AID 1875;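 active = lowest replicate activity score at least 50, where 100 means six control SD above control mean; inconclusive = lowest score under 50 but half or more replicates reach 50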;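 note: yeast exposed to compound for 9 h at 30 °C; higher score means more reporter readthrough which indicates perturbed polyadenylation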
# * marks the source's active call; other numbers are inactive results; ? = inconclusive; . = not tested or not shown.
SMILES,NALP1 inh,Calb FLC,T cruzi inh,L major viab,NALP3 yeast inh,PolyA inh
NC(=S)n1[nH]c(-c2ccc([N+](=O)[O-])cc2)c(N=Nc2ccccc2[N+](=O)[O-])c1=O,0,.,.,20,.,.
Cc1ccc(-c2nnn(CC(=O)N(c3ccccc3F)C(C(=O)NCC3CCCO3)c3c[nH]c4ccccc34)n2)cc1 (configuration not stated),-3,24,41,88*,-6,-13
COc1cc(NC2=Nc3cccc4cccc2c34)cc(OC)c1OC,16,6,-4,56*,17,8
CCOC(=O)c1c(N)n(C2CC(C)(C)NC(C)(C)C2)c2nc3ccccc3nc12,0,11,40,83*,9,-2
COc1ccc(CCNC(=O)CSc2nnc(-c3ccccc3)c3ccccc23)cc1OC,19,18,2,10,3,-9
CC(C)c1ccc(NC(=S)N2CCN(Cc3ccccc3)CC2)cc1,14,4,1,86*,37,-88
O=C(c1cccc(F)c1)N1CCC(N2CCOCC2)CC1,6,7,-8,62*,16,10
COc1ccc(CNC(=O)c2n[nH]c3ccccc23)cc1OC,5,34,-13,-3,11,9
CCOC(=O)C1(Cc2ccc(Cl)cc2)CCN(C(=O)c2ccoc2)CC1,0,6,4,53*,11,-44
O=C(c1ccc(F)cc1)N1CCOCC1,26*,1,-16,-4,4,5
O=C(CSc1nc(-c2cccs2)cc(C(F)(F)F)n1)Nc1cc(OCC(F)(F)C(F)F)cc([N+](=O)[O-])c1,28,11,14,84*,15,9
Nn1cnc2cc3ccccc3cc2c1=O,27,-11,-6,.,8,?
N#Cc1ccsc1NC(=O)CN1CCN(S(=O)(=O)c2ccc3ccccc3c2)CC1,22,44,0,65*,8,-9
O=C(CCc1ccccc1)Nc1ccc2c(c1)OCO2,.,-3,-4,.,9,-20
COc1ccc(C2CC(c3ccccc3)=NN2c2ccc(S(N)(=O)=O)cc2)cc1 (configuration not stated),12,53,57*,30,14,-4
Cc1ccc(S(=O)(=O)/N=C2/C=C(Sc3ncn[nH]3)C(=O)c3ccccc32)c(C)c1,24,.,.,99*,.,.
c1ccc(SCCc2ccncc2)cc1,10,-2,28,-2,2,17
O=C(c1ccco1)N1CCN(C(=O)C(Sc2ccccc2)c2ccccc2)CC1 (configuration not stated),14,11,-4,59*,-14,-6
CCN(CC)S(=O)(=O)c1ccc(N2CCN(c3cccc(OC)c3)CC2)c([N+](=O)[O-])c1,33,9,65*,100*,18,-9
COc1ccc(-c2nnc(NC(=O)c3ccc(S(=O)(=O)N4COCC4(C)C)cc3)o2)cc1,-19,68,62*,99*,5,1
O=C(O)c1ccc(C(=O)C(=O)c2ccccc2)cc1,.,-1,-1,.,-3,-6
O=C(CN1C(=O)COc2ccccc21)N(Cc1ccccc1)Cc1ccccn1,14,0,2,-5,-7,-27
COc1ccccc1N1CCN(C(=O)c2ccc3[nH]c(C)c(C)c3c2)CC1,-4,-5,2,.,9,-3
OC(COCCOc1ccc(Br)cc1)CN1CCCCC1 (configuration not stated),34,-1,20,71*,15,2
Cc1ccc(-n2ncc3c(SCc4cccnc4)ncnc32)c(C)c1,-26,47,0,-4,.,-1
SMILES,NALP1 inh,Calb FLC,T cruzi inh,L major viab,NALP3 yeast inh,PolyA inh
CCOC(=O)c1c(NC(=O)CSc2nnc3ccccn23)sc2c1CCC2,12,11,17,9,27,-3
CCOc1ccc(-c2[nH]nc3c2C(c2ccc4c(c2)OCO4)C(C#N)=C(N)O3)cc1OC (configuration not stated),9,12,-10,51*,19,6
Cc1ccc(C(=O)c2c[nH]c(C(=O)NCc3cccnc3)c2)cc1,.,0,-29,0,4,4
O=S(=O)(NCC(c1ccc2c(c1)OCO2)N1CCN(c2ccccc2)CC1)c1ccccc1 (configuration not stated),.,0,0,.,18,11
Cc1ccc(N(C(=O)CNC(=O)c2ccco2)C(C(=O)NC2CCCCC2)c2cccnc2)cc1 (configuration not stated),13,-19,11,.,5,5
CCCCNC(=O)C1CCCN(S(=O)(=O)c2c(C)noc2/C=C/c2cccs2)C1 (configuration not stated),.,4,25,.,0,1
COc1ccccc1C(=O)Nc1ccc2c(c1)nc1n2CCN(Cc2ccccc2)C1,-12,37,27,21,12,-4
C=CCN(CC=C)S(=O)(=O)c1ccc(C(=O)Nc2nnc(COC)o2)cc1,9,114*,-27,6,-2,9
COc1ccc(S(=O)(=O)Cc2ccc(C(=O)N3CCN(Cc4ccccc4)CC3)o2)cc1,.,7,-8,99*,3,-6
Cc1cc(C)cc(C(=O)NCC(=O)OCC(=O)NC2CC2)c1,.,.,.,.,0,.
OCCCN=c1cc(-c2ccccc2)oc2ccc(Cl)cc12,46,14,5,100*,-9,-9
CCN(CC)C(=S)SC1CCCCN(C(=O)c2ccccc2)C1=O (configuration not stated),-6,0,-6,.,-16,-10
CCCCOc1ccc(C(=O)N2CCCCCC2)cc1,42,?,4,1,44,-10
CC(=O)Nc1ccc(SCC(=O)c2cc(C)n(Cc3cccs3)c2C)cc1,-6,0,11,26,6,-19
O=C(Nc1nc(-c2ccc(S(=O)(=O)N3CCCCCC3)cc2)cs1)c1cccs1,4,8,70*,22,15,-1
O=C1NC(=Nc2ccccc2)c2ccc([N+](=O)[O-])cc21,32,4,-3,67*,13,-1
CC(=O)c1ccc(N2CCC(c3cc(-c4ccc(Cl)cc4)n[nH]3)CC2)c([N+](=O)[O-])c1,-2,-6,74*,31,5,6
O=C(c1cccc(Br)c1)N1CCN(c2ccccn2)CC1,.,16,.,.,5,3
Cc1ccc(C2/C(=C(\O)c3ccc4c(c3)OCCO4)C(=O)C(=O)N2Cc2cccnc2)cc1 (configuration not stated),-7,0,-5,.,15,2
COc1ccccc1/C=C/CN1CCCC(CCC(=O)NCc2ccc(F)c(F)c2)C1 (configuration not stated),7,-28,68*,11,4,-1
CC1CCCC(NC(=O)COC(=O)CN2C(=O)C3CCCCC3C2=O)C1C (configuration not stated),8,-5,-9,-7,11,25
NC(N)=NCC(O)CN(c1ccccc1)c1ccccc1 (configuration not stated),30,-25,2,.,14,3
CCCCc1ccc(NC(=O)CN(C)CC(=O)Nc2ccccc2Cl)cc1,8,-3,24,.,17,10
